ChEMBL document CHEMBL1143955, “Synthesis and exploration of novel curcumin analogues as anti-malarial agents” (Bioorg Med Chem, 2008)
≈ marks a conversion by molar mass, not a printed value. Calls of active or inactive are those of the source. The calls are words filed in the database; no cut-off is given here.

What was measured:
Type in all cases: functional, organism-based
Plasmodium falciparum [1] = assay: Antimalarial activity against chloroquine-sensitive Plasmodium falciparum FCK2 in red blood cells as reduced parasitemia in [3H]hypoxanthine uptake; conditions: in the assay text read “by microscopic examination” for “in [3H]hypoxanthine uptake”
Plasmodium falciparum [2] = assay: Antimalarial activity against chloroquine-sensitive Plasmodium falciparum FCK2
Method in brief: (§1)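 Sorbitol-synchronised P. falciparum cultured in RPMI 1640 with 10% human serum, 0.225% sodium bicarbonate and 0.01 mg/mL gentamicin. Infected red cells (1–2% parasitemia, ring stage) were used at 2% hematocrit with varying inhibitor concentrations (final DMSO ≤0.05%; 0.05% DMSO as solvent control), starting at early trophozoite and dosing up to day 4. Parasitemia was read by Giemsa microscopy, and IC50 was fitted by non-linear regression of relative % parasitemia versus log concentration.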

Plasmodium falciparum [3] = assay: Antimalarial activity against chloroquine-resistant Plasmodium falciparum MP14 in red blood cells as reduced parasitemia in [3H]hypoxanthine uptake assay
Method in brief: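 Ring-stage synchronised parasites were used at 2–3% hematocrit and 1–2% initial parasitemia, in duplicate. Varying inhibitor concentrations (final DMSO ≤0.05%) were added in fresh medium every 24 h for 48 h. [3H]-hypoxanthine was then added for 36 h, and cells were harvested onto glass-fibre filters and read by scintillation counting. IC50 came from a non-linear regression fit of relative % parasitemia versus log concentration.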

Plasmodium falciparum [4] = assay: Antimalarial activity against chloroquine-resistant Plasmodium falciparum MP14; method in brief: as §1

SMILES | Activity (Plasmodium falciparum [1]) | IC50 (Plasmodium falciparum [2]) | MIC (Plasmodium falciparum [2]) | Activity (Plasmodium falciparum [3]) | IC50 (Plasmodium falciparum [4]) | MIC (Plasmodium falciparum [4])
COc1cc(/C=C/c2cc(/C=C/c3ccc(O)c(OC)c3)n(-c3cccc([N+](=O)[O-])c3)n2)ccc1O | Active | 0.87 µM | 4.9 µM (≈ 2.38 µg/mL) | Active | 0.89 µM | 5.1 µM (≈ 2.48 µg/mL)
COc1cc(/C=C/c2cc(/C=C/c3ccc(O)c(OC)c3)[nH]n2)ccc1O [CURCUMIN PYRAZOLE] |  | 0.48 µM | 3.9 µM (≈ 1.42 µg/mL) |  | 0.45 µM | 3.6 µM (≈ 1.31 µg/mL)
COc1ccc(/C=C/C(=O)CC(=O)/C=C/c2ccc(OC)c(OC)c2)cc1OC [TETRAMETHOXYCURCUMIN] |  | 7.86 µM | 29.6 µM (≈ 11.7 µg/mL) |  | 8.4 µM | 29.1 µM (≈ 11.5 µg/mL)
COc1cc(/C=C/c2cc(/C=C/c3ccc(O)c(OC)c3)n(-c3ccccc3)n2)ccc1O |  | 8.48 µM | 22.4 µM (≈ 9.87 µg/mL) |  | 9.1 µM | 25 µM (≈ 11 µg/mL)
COc1cc(C=C(C(=O)/C=C/c2ccc(O)c(OC)c2)C(=O)/C=C/c2ccc(O)c(OC)c2)ccc1O |  | 0.92 µM | 5.2 µM (≈ 2.61 µg/mL) |  | 0.75 µM | 4.8 µM (≈ 2.41 µg/mL)
COc1cc(/C=C/c2cc(/C=C/c3ccc(O)c(OC)c3)n(-c3ccc(Cl)cc3Cl)n2)ccc1O |  | 4.65 µM | 21.8 µM (≈ 11.1 µg/mL) |  | 4.8 µM | 21.4 µM (≈ 10.9 µg/mL)
COc1cc(/C=C/c2cc(/C=C/c3ccc(O)c(OC)c3)on2)ccc1O |  | 8.44 µM | 27.3 µM (≈ 9.98 µg/mL) |  | 7.92 µM | 25.3 µM (≈ 9.24 µg/mL)
COc1cc(/C=C/c2cc(/C=C/c3ccc(O)c(OC)c3)n(-c3ccc(F)cc3)n2)ccc1O |  | 2.42 µM | 14.3 µM (≈ 6.56 µg/mL) |  | 2.1 µM | 12.9 µM (≈ 5.91 µg/mL)
COc1ccc(-n2nc(/C=C/c3ccc(O)c(OC)c3)cc2/C=C/c2ccc(O)c(OC)c2)cc1 |  | 22.6 µM | 35.8 µM (≈ 16.8 µg/mL) |  | 24.6 µM | 41.2 µM (≈ 19.4 µg/mL)
COc1cc(/C=C/C(=O)CC(=O)/C=C/c2ccc(O)c(OC)c2)ccc1O [CURCUMIN] |  | 3.25 µM | 13.2 µM (≈ 4.86 µg/mL) |  | 4.21 µM | 14.4 µM (≈ 5.3 µg/mL)
COc1cc(/C=C/C(=O)C(=Cc2ccc(O)cc2)C(=O)/C=C/c2ccc(O)c(OC)c2)ccc1O |  | 5.85 µM | 23.7 µM (≈ 11.2 µg/mL) |  | 5.36 µM | 23.1 µM (≈ 10.9 µg/mL)
COc1cc(/C=C/C(=O)C(=Cc2ccccc2)C(=O)/C=C/c2ccc(O)c(OC)c2)ccc1O |  | 3.89 µM | 16.5 µM (≈ 7.53 µg/mL) |  | 4.12 µM | 17.2 µM (≈ 7.85 µg/mL)
COc1cc(/C=C/C(=O)CC(=O)/C=C/c2ccc(OC(C)=O)c(OC)c2)ccc1OC(C)=O |  | 2.34 µM | 14.9 µM (≈ 6.74 µg/mL) |  | 2.51 µM | 15.3 µM (≈ 6.92 µg/mL)
